Assay results as given in ChEMBL document CHEMBL2417446, “Atropisomeric 4-phenyl-4H-1,2,4-triazoles as selective glycine transporter 1 inhibitors” (J Med Chem, 2013).
Values after ≈ are worked out from the molar mass of the structure shown.

Columns and labels:
[1] = biological target: T1, Sodium- and chloride-dependent glycine transporter 1 (Rattus norvegicus, UniProt P28572); experiment: Displacement of [3H]glycine from GlyT1 in rat C6 glioma cells incubated for 30 mins prior to substrate addition measured after 10 mins by scintillation counting analysis; type: cell-based
T1 sequence (P28572 whole entry): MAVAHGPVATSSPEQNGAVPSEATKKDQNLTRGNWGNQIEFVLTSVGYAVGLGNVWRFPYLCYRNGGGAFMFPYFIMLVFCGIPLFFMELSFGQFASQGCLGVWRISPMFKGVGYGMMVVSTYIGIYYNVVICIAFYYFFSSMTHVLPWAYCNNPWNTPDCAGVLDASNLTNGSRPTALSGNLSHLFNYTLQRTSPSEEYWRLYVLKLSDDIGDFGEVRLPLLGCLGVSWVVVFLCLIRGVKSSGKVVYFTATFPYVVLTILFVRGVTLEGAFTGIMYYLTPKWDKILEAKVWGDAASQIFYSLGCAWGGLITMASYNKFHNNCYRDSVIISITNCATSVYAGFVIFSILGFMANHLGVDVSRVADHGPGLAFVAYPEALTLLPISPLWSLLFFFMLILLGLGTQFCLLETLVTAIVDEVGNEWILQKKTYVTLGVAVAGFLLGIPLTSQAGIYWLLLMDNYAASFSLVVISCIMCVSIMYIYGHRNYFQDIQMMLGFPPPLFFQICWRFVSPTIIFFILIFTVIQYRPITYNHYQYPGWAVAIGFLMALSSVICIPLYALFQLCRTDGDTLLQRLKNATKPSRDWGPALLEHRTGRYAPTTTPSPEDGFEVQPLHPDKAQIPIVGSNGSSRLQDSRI

[2] = Intrinsic clearance in ddY mouse liver microsomes by LC-MS/MS analysis; type: ADME, Microsome; conditions: read-out: CLH
In short: (§1)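 Liver microsome CLint was run in duplicate.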

[3] = Intrinsic clearance in human liver microsomes after 30 mins by LC-MS/MS analysis; type: ADME, Microsome; conditions: read-out: CLH; in short: as §1
[4] = tested on: MDR1; experiment: (§2) Apparent permeability from apical to basolateral side in pig LLC-PK1 cells expressing MDR1 after 2 hrs by LC-MS/MS analysis; type: ADME, cell-based, Sus scrofa; conditions: LLC-PK1
In short: (§3)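 Transport in LLC-PK1 cells and in LLC-GA5-COL150 cells (LLC-PK1 transfected with human MDR1). Papp = amount transported divided by initial donor concentration. Efflux ratio compares the Papp of the two directions (BA/AB).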

[5] = Aqueous solubility of the compound at pH 6.8 after 20 hrs by HPLC analysis; type: physicochemical; conditions: buffer; for solubility at 20 h: pH 6.8; for solubility: pH 6.8, 20 h, 20 h
[6] = Lipophilicity, log D of the compound at pH 7.4; type: physicochemical; conditions: buffer
[7] = biological target: T2, Sodium- and chloride-dependent glycine transporter 2 (Rattus norvegicus, UniProt P58295); experiment: Displacement of [3H]glycine from GlyT2 in Wistar rat brainstem cells after 10 mins by scintillation counting analysis; type: cell-based
T2 sequence (P58295 whole entry): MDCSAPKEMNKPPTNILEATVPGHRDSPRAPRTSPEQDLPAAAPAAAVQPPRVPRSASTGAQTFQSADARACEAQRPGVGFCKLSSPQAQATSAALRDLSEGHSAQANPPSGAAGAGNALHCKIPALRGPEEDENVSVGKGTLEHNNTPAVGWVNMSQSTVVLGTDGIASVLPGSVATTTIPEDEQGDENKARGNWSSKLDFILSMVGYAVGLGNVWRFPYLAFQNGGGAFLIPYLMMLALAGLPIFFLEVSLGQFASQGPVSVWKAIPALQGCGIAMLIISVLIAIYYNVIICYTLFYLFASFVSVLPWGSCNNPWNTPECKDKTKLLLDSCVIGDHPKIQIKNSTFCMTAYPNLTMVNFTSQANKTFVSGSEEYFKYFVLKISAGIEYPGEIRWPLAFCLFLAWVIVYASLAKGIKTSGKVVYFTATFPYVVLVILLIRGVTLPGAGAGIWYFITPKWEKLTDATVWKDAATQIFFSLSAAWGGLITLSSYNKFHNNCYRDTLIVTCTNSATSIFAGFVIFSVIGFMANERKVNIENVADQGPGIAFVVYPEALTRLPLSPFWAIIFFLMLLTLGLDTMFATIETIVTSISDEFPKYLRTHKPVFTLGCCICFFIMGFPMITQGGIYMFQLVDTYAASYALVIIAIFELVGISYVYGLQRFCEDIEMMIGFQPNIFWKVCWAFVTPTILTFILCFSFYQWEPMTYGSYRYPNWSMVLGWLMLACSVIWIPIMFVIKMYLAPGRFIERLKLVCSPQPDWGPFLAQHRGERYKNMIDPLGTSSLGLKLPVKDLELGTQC

[8] = Plasma clearance in cynomolgus monkey at 1 mg/kg, iv by LC/MS analysis; type: ADME, organism-based, Macaca fascicularis; set-up: dose 1 mg/kg, route intravenous
In short: (§4)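 Single dose given iv at 1 mg/kg or po at 3 mg/kg; each value is the mean of n = 3 measurements.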

[9] = Volume of distribution at steady state in cynomolgus monkey at 1 mg/kg, iv by LC/MS analysis; type: ADME, organism-based, Macaca fascicularis; set-up: dose 1 mg/kg, route intravenous; conditions: in vivo, read-out: Vdss
In short: (§5)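 Single intravenous dose as a pharmacokinetic study, with each parameter reported as the mean of n = 3 measurements.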

[10] = Half life in cynomolgus monkey at 1 mg/kg, iv by LC/MS analysis; type: ADME, organism-based, Macaca fascicularis; set-up: dose 1 mg/kg, route intravenous; conditions: in vivo; in short: as §4
[11] = Half life in ddY mouse at 1 mg/kg, iv by LC/MS analysis; type: ADME, organism-based; set-up: dose 1 mg/kg, route intravenous; conditions: in vivo; in short: as §4
[12] = AUC in cynomolgus monkey at 3 mg/kg, po by LC/MS analysis; type: ADME, organism-based, Macaca fascicularis; set-up: dose 3 mg/kg, route oral; conditions: plasma; in short: as §4
[13] = Oral bioavailability in cynomolgus monkey at 3 mg/kg by LC/MS analysis; type: ADME, organism-based, Macaca fascicularis; conditions: in vivo; in short: as §4
[14] = AUC in cynomolgus monkey at 1 mg/kg, iv by LC/MS analysis; type: ADME, organism-based, Macaca fascicularis; set-up: dose 1 mg/kg, route intravenous; conditions: plasma; in short: as §4
[15] = Cmax in cynomolgus monkey at 3 mg/kg, po by LC/MS analysis; type: ADME, organism-based, Macaca fascicularis; set-up: dose 3 mg/kg, route oral; conditions: in vivo; in short: as §4
[16] = Plasma clearance in ddY mouse at 1 mg/kg, iv by LC/MS analysis; type: ADME, organism-based; set-up: dose 1 mg/kg, route intravenous; in short: as §4
[17] = AUC in ddY mouse at 3 mg/kg, po by LC/MS analysis; type: ADME, organism-based; set-up: dose 3 mg/kg, route oral; conditions: plasma; in short: as §4
[18] = Intrinsic clearance in cynomolgus monkey liver microsomes after 30 mins by LC-MS/MS analysis; type: ADME, Macaca fascicularis, Microsome; conditions: read-out: CLH; in short: as §1
[19] = tested on: LLC-PK1; experiment: as §2; type: ADME, cell-based, Sus scrofa; conditions: llc-pk1, 2 h, 2 h; in short: as §3
[20] = Cmax in ddY mouse at 3 mg/kg, po by LC/MS analysis; type: ADME, organism-based; set-up: dose 3 mg/kg, route oral; conditions: in vivo; in short: as §4
[21] = Oral bioavailability in ddY mouse at 3 mg/kg by LC/MS analysis; type: ADME, organism-based; conditions: in vivo; in short: as §4
[22] = AUC in ddY mouse at 1 mg/kg, iv by LC/MS analysis; type: ADME, organism-based; set-up: dose 1 mg/kg, route intravenous; conditions: plasma; in short: as §4
[23] = Volume of distribution at steady state in ddY mouse at 1 mg/kg, iv by LC/MS analysis; type: ADME, organism-based; set-up: dose 1 mg/kg, route intravenous; conditions: in vivo, read-out: Vdss; in short: as §5
[24] = Ratio of brain to plasma in ddY mouse at 1 mg/kg, iv by LC-MS analysis; type: ADME, organism-based; set-up: dose 1 mg/kg, route intravenous; conditions: read-out: BPR
[25] = biological target: T3, Sodium- and chloride-dependent glycine transporter 1 (Rattus norvegicus) (UniProt P28572); conditions: C6 glioma, 10 uM
T3 sequence (whole entry): T1 sequence (P28572 whole entry)

CCc1nnc(-c2ccc(-c3ccccc3)cc2)n1-c1cccc(N(C)C)c1C
IC50 [1]: 3.1 µM

CCc1nnc(-c2ccc(-c3ccccc3)cc2)n1-c1cccc2cnccc12
CLint scaled [2]: > 1000 mL/min/kg | CLint scaled [3]: 374 mL/min/kg | Papp A→B at 2 h [4]: 25.6 ×10⁻⁶ cm/s | solubility at 20 h [5]: 5 µM (≈ 1.88 µg/mL) | logD [6]: 4.1

CCc1nnc(C2CCN(c3ccccc3)CC2)n1-c1ccccc1F
IC50 [1]: 6.6 µM

CCc1nnc(-c2ccc(-c3ccccc3)cc2)n1-c1cccc(CC#N)c1C
IC50 [1]: 2.8 µM

CCc1nnc(-c2ccc(-c3ccccc3)cc2)n1-c1cccc(CN(C)C)c1C
IC50 [1]: 29 µM

CCc1nnc(-c2ccc(-c3ccccc3)nc2)n1-c1ccccc1F
solubility at 20 h [5]: 31 µM (≈ 10.7 µg/mL)

CCc1nnc(-c2ccc(-c3ccccc3)nc2)n1-c1cccc(C#N)c1C (atropisomer S)
solubility at 20 h [5]: 94 µM (≈ 34.4 µg/mL)

Cc1nnc(-c2ccc(-c3ccccn3)cc2)n1-c1ccccc1F
IC50 [7]: 1.6 µM | IC50 [1]: 0.86 µM

CCc1nnc(N2CCC(c3ccccc3)CC2)n1-c1ccccc1F
IC50 [1]: 3.7 µM

CCc1nnc(-c2ccc(-c3ccccc3)cc2)n1-c1ccccc1F
solubility at 20 h [5]: < 1 µM

CCc1nnc(-c2ccc(-c3ccccc3)cc2)n1-c1cccc(Cl)c1C
IC50 [1]: 2.2 µM

CCc1nnc(-c2ccc(-c3ccccc3)cc2)n1-c1cccc(COC)c1C
IC50 [1]: 2.4 µM

Cc1nnc(-c2ccc(-c3cccnc3)cc2)n1-c1ccccc1F
IC50 [1]: 7 µM

CCc1nnc(N2CCN(c3ccccc3)CC2)n1-c1ccccc1F
IC50 [1]: 2.6 µM

CCc1nnc(-c2ccc(-c3ccccc3)cc2)n1-c1cccc(C(=O)OC)c1C
IC50 [1]: 5.1 µM

CCc1nnc(-c2ccc(-c3ccccc3)nc2)n1-c1cccc(C#N)c1C (atropisomer R)
clearance [8]: 21 mL/min/kg | Vd [9]: 3.4 L/kg | half-life [10]: 2.4 h | half-life [11]: 0.22 h | AUC [12]: 522 ng·h/mL | bioavailability [13]: 23% | AUC [14]: 875 ng·h/mL | Cmax [15]: 141 ng/mL | clearance [16]: 67 mL/min/kg | CLint scaled [2]: 787 mL/min/kg | AUC [17]: 235 ng·h/mL | CLint scaled [18]: 162 mL/min/kg | CLint scaled [3]: 55 mL/min/kg | Papp [19]: 35.4 ×10⁻⁶ cm/s | Cmax [20]: 319 ng/mL | bioavailability [21]: 32% | AUC [22]: 248 ng·h/mL | solubility [5]: 95 µM (≈ 34.7 µg/mL) | Vd [23]: 1 L/kg | logD [6]: 3

CCc1nnc(-c2ccc(-c3ccccc3)cc2)n1-c1cccc(Br)c1C
IC50 [1]: 2.2 µM

CCc1nnc(-c2ccc(-c3ccccc3)cc2)n1-c1cccc(C#N)c1C
CLint scaled [2]: > 1000 mL/min/kg | CLint scaled [3]: 126 mL/min/kg | Papp A→B at 2 h [4]: 27.5 ×10⁻⁶ cm/s | solubility at 20 h [5]: < 1 µM | logD [6]: 4.1

CCc1nnc(-c2ccc(-c3ccccc3)nc2)n1-c1cccc(C#N)c1C
Papp A→B at 2 h [4]: 29.6 ×10⁻⁶ cm/s | Kp [24]: 0.7 | solubility [5]: 98 µM (≈ 35.8 µg/mL)

Cc1nnc(-c2ccc(-c3ccncc3)cc2)n1-c1ccccc1F
IC50 [1]: 5.9 µM

CCc1nnc(-c2ccc(-c3ccccc3)cc2)n1-c1cccc(C(N)=O)c1C
IC50 [1]: 3.9 µM

CCc1nnc(-c2ccc(-c3ccccc3)cc2)n1-c1cccc(C(F)(F)F)c1C
IC50 [1]: > 10 µM | inhibition [25]: 38%
